The list is not random: actives were taken first. Their share in the collection is about 3.1%.
GPR7 antagonist = GPR7 receptor antagonists, primary screen, cell-based, fluorescence, single concentration | Neuropeptides B/W receptor type 1 (Homo sapiens), P48145 | GPR7-expressing cells, fluorescence antagonist assay | inhibition, % at 4.4 µM | 290,000 tested, 1.1% active | AID 1861, 2009; in the data active means inhibition above about 16%, passing the limit was not always enough;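 further: cells stimulated with the agonist NPW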
Target sequence (P48145 whole entry, looked up): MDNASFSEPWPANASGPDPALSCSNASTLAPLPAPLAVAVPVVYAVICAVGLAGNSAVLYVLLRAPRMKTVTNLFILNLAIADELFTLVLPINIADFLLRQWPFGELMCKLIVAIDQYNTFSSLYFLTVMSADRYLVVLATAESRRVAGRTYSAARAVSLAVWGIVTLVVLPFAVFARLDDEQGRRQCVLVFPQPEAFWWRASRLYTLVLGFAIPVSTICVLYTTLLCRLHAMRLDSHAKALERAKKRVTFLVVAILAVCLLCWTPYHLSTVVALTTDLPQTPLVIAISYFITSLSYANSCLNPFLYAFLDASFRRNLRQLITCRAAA
GalR3 antagonist = GalR3 antagonists in HEK293 cells, primary screen, cell-based, fluorescence readout; 360,000 tested, 0.44% active; AID 651719, 2012; HEK293 GalR3-CNG cAMP membrane potential fluorescence; galR3 body fused to GalR1 C-terminus; inhibition, % at 3 µM;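 active means inhibition above the screen-wide average plus 3 SD, cut at about 13% in these data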;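 further: forskolin and galanin both at EC90 stimulate the cells; cAMP rise reported by CNG channel membrane potential dye signal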
Target sequence (O60755 1-299 limits assumed): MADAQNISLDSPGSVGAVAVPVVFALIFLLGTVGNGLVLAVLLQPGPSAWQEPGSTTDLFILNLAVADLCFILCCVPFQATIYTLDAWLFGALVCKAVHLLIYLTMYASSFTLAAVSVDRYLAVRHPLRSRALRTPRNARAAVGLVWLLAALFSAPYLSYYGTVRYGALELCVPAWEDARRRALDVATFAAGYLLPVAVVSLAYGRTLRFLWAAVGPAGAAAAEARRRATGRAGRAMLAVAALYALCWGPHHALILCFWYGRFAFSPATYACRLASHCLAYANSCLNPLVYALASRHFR
OX1R antag-1 = OX1R (HCRTR1) antagonists, primary screen, fluorescence, CHO/OX1R cells, Fluo-8 calcium, orexin A. Orexin/Hypocretin receptor type 1 (Homo sapiens), O43613. Fluo-8 calcium fluorescence. inhibition, % at 5 µM. 330,000 tested, 0.43% active. AID 434989, 2010;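 active means inhibition above its plate's threshold, mean inhibition of all tested compounds on the plate plus 3 SD, cut at about 37% in these data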
OX1R antag-2 = antagonists of human orexin 1 receptor (OX1R); Orexin/Hypocretin receptor type 1 (Homo sapiens), O43613; inhibition, % at 6.6 µM; AID 485270, 2010; OX1R-expressing cells, FRET antagonist read-out; 330,000 tested, 1.8% active; in the data active means inhibition mostly above about 38%, no sharp cut-off; inactive means mostly below about 40%
CHO parental Ca = ATP-evoked calcium signal inhibitors, parental CHO, primary screen, counter-screen for OX1R antagonist project, cell-based, fluorescence, Fluo-8 calcium dye; parental CHO-K1, ATP-induced calcium, Fluo-8 fluorescence; inhibition, % at 5.6 µM; 330,000 tested, 0.63% active;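 active means inhibition above that plate's mean sample inhibition plus 3 SD, cut at about 26% in these data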
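Assay system: parental CHO cells; Read-out basis: percent inhibition of ATP-evoked calcium rise, normalized to controls; Benchmarks: ATP and no-ATP DMSO wells; Compound dosing: single nominal dose of 5.6 µM per compound; Signal: Fluo-8 calcium dye fluorescence; Also added: ATP as calcium-mobilizing challenge; Repeats: singlicate.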
OX1R HTRF conf = OX1R (HCRTR1) antagonists, confirmation, cell-based, HTRF; inhibition, % at 6.6 µM; 1,800 tested, 49% active; shares compounds with OX1R antag-2; OX1R-expressing cells, HTRF antagonist assay; in the data active means inhibition above about 55%;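 further: CHO cells expressing OX1R stimulated with orexin A at about EC80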
CHO-K1 HTRF = signal inhibition in parental CHO-K1 cells, counter-screen for OX1R antagonist project, cell-based, HTRF | HTRF counterscreen | inhibition, % at 6.6 µM | 1,800 tested, 48% active | shares compounds with OX1R antag-2 | AID 493232, 2011; in the data active means inhibition above about 17%
A number is an active result; - = inactive; . = not tested or not shown.

SMILES	GPR7 antagonist	GalR3 antagonist	OX1R antag-1	OX1R antag-2	CHO parental Ca	OX1R HTRF conf	CHO-K1 HTRF
COc1cccc(/C=N/NC(=O)CSc2nnc(C)n2-c2ccccc2)c1O	-	-	-	-	-	.	.
Cc1ccc(NC(=O)N2CC(C)OC(C)C2)cc1[N+](=O)[O-] (configuration not stated)	.	-	.	.	.	.	.
CN(C(=O)c1cccc(NC(=O)Cc2cccc(NC(=O)C3CCN(C(=O)c4ccccc4)CC3)c2)c1)C1CCCC1	.	-	.	.	.	.	.
COC(=O)C[C@H]1C=C[C@@H](NS(=O)(=O)c2ccccc2)[C@@H](CO)O1	.	-	.	.	.	.	.
Cc1ncsc1CCOC(=O)c1ccc([N+](=O)[O-])cc1	-	-	-	82	-	-	34
COc1ccc(/C=C(/NC(=O)c2ccco2)C(=O)NCc2ccco2)cc1	.	-	.	.	.	.	.
C(=C\c1ccc2ccccc2n1)/c1ccccc1	-	-	-	-	-	.	.
O=C(NCCO)c1cccc2c1C(=O)c1ccccc1-2	-	-	-	120.5	-	57.6	52.6
COc1ccccc1N(C(C)=O)C1=C(Cl)C(=O)c2ccccc2C1=O	.	-	.	.	.	.	.
O=C1C(=O)N(CCN2CCOCC2)C(c2ccccn2)/C1=C(/O)c1ccccc1 (configuration not stated)	-	-	-	178	-	-	36
COC(=O)c1c(C)n(-c2ccc(OC)cc2)c2ccc(O)cc12	-	-	-	-	-	.	.
COc1c(C)cc(C(=O)C2CCCN(C(=O)c3ccc4cc[nH]c4c3)C2)cc1C (configuration not stated)	-	-	-	82	-	72	-
CN(c1ccccc1)S(=O)(=O)c1cccc(C(=O)OCC(=O)NCc2ccccc2)c1	.	-	-	-	-	.	.
COc1cccc(/C=N/NC(=O)C(=O)Nc2ccccc2OC(F)(F)C(F)F)c1O	-	-	-	97	-	93	-
CCN(CC)C(=O)CSc1nnc2nnc3cc(Cl)ccc3n12	-	-	-	108.4	-	70.4	126.3
CN(C(=O)CSc1ncc(C(F)(F)F)cc1Cl)c1c(N)n(Cc2ccccc2)c(=O)[nH]c1=O	-	-	-	89	-	68	-
CC1(C)Cc2ccccc2C2=NNC(=O)C2=N1	-	-	-	117	-	-	78
O=C(NCc1ccc(F)cc1)C1CCCN1S(=O)(=O)c1ccc(F)cc1 (configuration not stated)	.	-	.	.	.	.	.
CCn1c2ccccc2c2cc(NC(=O)COc3ccccc3OC)ccc21	-	-	-	101.3	-	78.7	21.5
O=C1OCCN1/N=C/c1ccc([N+](=O)[O-])o1	-	.	-	79	-	60	93
[O-][n+]1onc2c3ccnnc3ccc21	-	-	-	150	-	-	83
Cc1ccccc1NC(=O)CSc1nnc2ccc(-c3ccncc3)nn12	.	-	-	79	-	-	36
COc1ccc(N(C(=O)CNC(=O)c2cccs2)C(C(=O)NCC2CCCO2)c2ccccc2)c(OC)c1 (configuration not stated)	-	-	-	-	-	.	.
O=C(CSc1nc2ccccc2o1)NCC1CCCO1 (configuration not stated)	.	-	-	-	-	.	.
Cc1cccc(N2CCN(C(=O)c3ccc4c(=O)[nH]c5c(C(=O)NC6CCCC6)sc(=S)n5c4c3)CC2)c1C	.	-	.	.	.	.	.
SMILES	GPR7 antagonist	GalR3 antagonist	OX1R antag-1	OX1R antag-2	CHO parental Ca	OX1R HTRF conf	CHO-K1 HTRF
Cc1ccc2nc(CN(C)C(=O)[C@H](CCc3ccccc3)NC(=O)[C@H]3O[C@@H](n4cnc5c(N)ncnc54)[C@H](O)[C@@H]3O)[nH]c2c1	.	-	.	.	.	.	.
COc1ccc2cc(C(=O)C3CCCN(C(=O)c4cnccn4)C3)ccc2c1 (configuration not stated)	-	-	-	97	-	-	-
CCCCCC(=O)N1C[C@@H](O)[C@H](n2cc(COC(=O)c3ccccc3)nn2)C[C@@H]1c1ccccc1	.	-	.	.	.	.	.
CCC(C)NC(=O)C(Cc1ccccc1)NS(=O)(=O)c1cccc2nsnc12 (configuration not stated)	-	-	-	153	-	55	-
CN1CCC(N2CCN(C3CN(Cc4cn(Cc5cccc(C(F)(F)F)c5)nn4)S(=O)(=O)C3)CC2)CC1 (configuration not stated)	.	-	.	.	.	.	.
O=[N+]([O-])c1ccc2c(c1)nc1n2CCN(c2ccccc2)C1	-	-	-	-	-	.	.
COC(=O)Nc1nn(-c2ccc(C)cc2)c(=O)c(C#N)c1C	-	-	-	137.0	-	56.3	67.7
Oc1cccc(Nc2nc(O)c(/C=C3\C=Nc4ccccc43)s2)c1	-	-	-	-	-	.	.
O=C(Nc1cc(F)cc(F)c1)c1ccc(NCCCN2CCCCCC2)c([N+](=O)[O-])c1	-	-	-	86	-	-	39
C#CCNC(=O)c1cc2c(Br)ccc(Br)c2nc1N	.	-	.	.	.	.	.
O=C1C=C(N2CCCCC2)c2ccccc2C1=O	.	-	-	84	-	66	110
CCN(CC)CCn1nc2c3c(cccc3c1=O)-c1ccccc1-2	-	-	-	-	-	.	.
Cc1ccc(/C(O)=C2/C(=O)C(=O)N(CCN3CCOCC3)C2c2ccccn2)cc1 (configuration not stated)	-	-	-	82	-	-	33
CC(C)CCCCCCCCc1cccc(O)c1C(=O)O	.	-	.	.	.	.	.
CCn1c(C)nc2cc(-c3nc4n(n3)Cc3ccccc3-4)ccc21	-	.	-	87.7	-	80.7	-
Cc1cc(C)n2nc(-c3cccc(Br)c3)cc2n1	-	-	-	85.5	-	90.2	-
[O-][n+]1onc2c1CCc1nnc(-c3ccccc3)cc1-2	-	-	-	151	-	-	70
Clc1ccc(Cl)c(OCCCCNCc2ccccc2)c1	-	-	-	-	-	.	.
CN1C2=CC=CC=CC2=[N+](C)C12C=CC(=[N+]([O-])[O-])C=C2[N+](=O)[O-] (configuration not stated)	-	-	-	144	-	68	90

High-throughput results: PubChem BioAssay, The Scripps Research Institute Molecular Screening Center
